According to ChEMBL document CHEMBL3621107, “Ring fusion strategy for synthesis and lead optimization of sulfur-substituted anthra[1,2-c][1,2,5]thiadiazole-6,11-dione derivatives as promising scaffold of antitumor agents” (Eur J Med Chem, 2015):

Columns and labels:
Type in all cases: functional
[1] = tested on: KM12; experiment: Cytotoxicity against human KM12 cells after 48 hrs by SRB assay; conditions: KM12, 48 h
How it was run: (§1)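 NCI-60 human tumour cell panel screen, second stage, run by the NCI Developmental Therapeutics Program. Compounds were tested at five concentrations (0.01, 0.1, 1, 10 and 100 μM). Percentage growth was plotted against log10 concentration for each cell line. GI50, TGI and LC50 were taken from these dose-response curves.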

[2] = tested on: Malme-3M; experiment: Cytotoxicity against human MALME-3M cells after 48 hrs by SRB assay; how it was run: as §1
[3] = tested on: MDA-MB-231; experiment: Cytotoxicity against human MDA-MB-231 cells after 48 hrs by SRB assay; conditions: MDA-MB-231, 48 h
How it was run: (§2)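 Second-stage NCI-60 panel run by the NCI Developmental Therapeutics Program, covering nine tumour subpanels. Five concentrations were tested: 0.01, 0.1, 1, 10 and 100 μM. Percentage growth at each level was plotted against log10 drug concentration. GI50, TGI and LC50 were read from these dose-response curves. Subpanel MID values were divided into the full-panel MID to give selectivity ratios.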

[4] = Cytotoxicity against human melanoma cells assessed as growth inhibition after 48 hrs by SRB assay; conditions: Melanoma cell
How it was run: (§3)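 Values come from the NCI-60 five-dose panel (0.01–100 µM). The subpanel MID is the mean GI50 over the lines of that tumour subpanel. The selectivity ratio is the full-panel MID divided by the subpanel MID; 3–6 is rated moderate and >6 high.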

[5] = tested on: HCT-15; experiment: Cytotoxicity against human HCT15 cells after 48 hrs by SRB assay; conditions: HCT-15, 48 h; how it was run: as §1
[6] = tested on: M14; experiment: Cytotoxicity against human M14 cells after 48 hrs by SRB assay; conditions: M14, 48 h; how it was run: as §1
[7] = tested on: HL-60(TB); experiment: Cytotoxicity against human HL-60(TB) cells after 48 hrs by SRB assay; conditions: HL-60, 48 h
How it was run: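 NCI Developmental Therapeutics Program 60-cell-line screen, second stage: cells exposed to five concentrations (0.01, 0.1, 1, 10 and 100 μM). Growth is plotted against log10 concentration for each line, and GI50, TGI and LC50 are read from the dose-response curves.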

[8] = tested on: BT-549; experiment: Cytotoxicity against human BT549 cells after 48 hrs by SRB assay; conditions: BT-549, 48 h; how it was run: as §1
[9] = Cytotoxicity against human non-small cell lung cancer cells assessed as growth inhibition after 48 hrs by SRB assay; conditions: Cancer cell lines; how it was run: as §3
[10] = tested on: CAKI-1; experiment: Cytotoxicity against human Caki1 cells after 48 hrs by SRB assay; conditions: CAKI-1, 48 h; how it was run: as §1
[11] = tested on: LOX IMVI; experiment: Cytotoxicity against human LOXIMVI cells after 48 hrs by SRB assay; conditions: for CC50: read-out: LC50 (the source's name); how it was run: as §1
[12] = tested on: HOP-92; experiment: Cytotoxicity against human HOP92 cells after 48 hrs by SRB assay; conditions: HOP-92, 48 h; how it was run: as §1
[13] = tested on: HCC 2998; experiment: Cytotoxicity against human HCC2998 cells after 48 hrs by SRB assay; conditions: HCC 2998, 48 h; how it was run: as §1
[14] = tested on: SF-295; experiment: Cytotoxicity against human SF295 cells after 48 hrs by SRB assay; conditions: SF-295, 48 h; how it was run: as §2
[15] = Cytotoxicity against human breast cancer cells assessed as growth inhibition after 48 hrs by SRB assay; conditions: Cancer cell lines; how it was run: as §3
[16] = tested on: K562; experiment: Cytotoxicity against human K562 cells after 48 hrs by SRB assay; conditions: K562, 48 h; how it was run: as §1
[17] = tested on: MCF7; experiment: Cytotoxicity against human MCF7 cells after 48 hrs by SRB assay; conditions: MCF7, 48 h; how it was run: as §1
[18] = tested on: HCT-116; experiment: Cytotoxicity against human HCT116 cells after 48 hrs by SRB assay; conditions: HCT-116, 48 h; for CC50: read-out: LC50 (the source's name); how it was run: as §1
[19] = tested on: OVCAR-4; experiment: Cytotoxicity against human OVCAR4 cells after 48 hrs by SRB assay; conditions: OVCAR-4, 48 h; how it was run: as §2
[20] = tested on: HOP-62; experiment: Cytotoxicity against human HOP62 cells after 48 hrs by SRB assay; conditions: HOP-62, 48 h; how it was run: as §1
[21] = tested on: OVCAR-5; experiment: Cytotoxicity against human OVCAR5 cells after 48 hrs by SRB assay; conditions: OVCAR-5, 48 h; how it was run: as §2
[22] = tested on: ACHN; experiment: Cytotoxicity against human ACHN cells after 48 hrs by SRB assay; how it was run: as §1
[23] = tested on: SK-MEL-28; experiment: Cytotoxicity against human SK-MEL-28 cells after 48 hrs by SRB assay; conditions: SK-MEL-28, 48 h; for CC50: read-out: LC50 (the source's name); how it was run: as §2
[24] = Cytotoxicity against human leukemia cells assessed as growth inhibition after 48 hrs by SRB assay; conditions: Leukemia cell; how it was run: as §3
[25] = tested on: MDA-MB-468; experiment: Cytotoxicity against human MDA-MB-468 cells after 48 hrs by SRB assay; conditions: MDA-MB-468, 48 h; how it was run: as §2
[26] = tested on: SNB-19; experiment: Cytotoxicity against human SNB19 cells after 48 hrs by SRB assay; conditions: SNB-19, 48 h; how it was run: as §2
[27] = tested on: NCI-H226; experiment: Cytotoxicity against human NCI-H226 cells after 48 hrs by SRB assay; conditions: NCI-H226, 48 h; how it was run: as §2
[28] = tested on: A498; experiment: Cytotoxicity against human A498 cells after 48 hrs by SRB assay; conditions: A498, 48 h; how it was run: as §1
[29] = tested on: RPMI-8226; experiment: Cytotoxicity against human RPMI8226 cells after 48 hrs by SRB assay; conditions: RPMI-8226, 48 h; how it was run: as §2
[30] = Cytotoxicity against human EKVX cells after 48 hrs by SRB assay; how it was run: as §1

CC(C)Sc1cc2c(c3nsnc13)C(=O)c1ccccc1C2=O
GI50 [1]: 3.19 µM | LC50 (concentration killing 50% of cells) [1]: 41.1 µM | TGI [1]: 11.3 µM | GI50 [2]: 1.12 µM | LC50 [2]: 5.03 µM | TGI [2]: 2.38 µM | GI50 [3]: 0.29 µM | LC50 (concentration killing 50% of cells) [3]: 4.9 µM | TGI [3]: 1.41 µM | GI50 [4]: 1.12 µM | GI50 [5]: 1.69 µM | LC50 [5]: 40.4 µM | TGI [5]: 6.91 µM | GI50 [6]: 1.54 µM | LC50 [6]: 6.53 µM | TGI [6]: 3.18 µM | GI50 [7]: 0.23 µM | LC50 [7]: 40.8 µM | TGI [7]: 0.617 µM | GI50 [8]: 2.19 µM | LC50 [8]: 29.8 µM | TGI [8]: 8.38 µM | GI50 [9]: 1.81 µM | GI50 [10]: 0.59 µM | LC50 (concentration causing 50% net cell kill) [10]: 9.08 µM | TGI [10]: 2.59 µM | GI50 [11]: 0.34 µM | TGI [11]: 1.31 µM | CC50 [11]: 4.73 µM | GI50 [12]: 0.32 µM | LC50 (concentration giving 50% net cell kill) [12]: 14.5 µM | TGI [12]: 2.18 µM | GI50 [13]: 3.46 µM | LC50 [13]: 34.9 µM | TGI [13]: 11.1 µM | GI50 [14]: 1.88 µM | LC50 [14]: 9.83 µM | TGI [14]: 4.3 µM | GI50 [15]: 1.09 µM | GI50 [16]: 0.26 µM | LC50 [16]: 14.3 µM | TGI [16]: 1.35 µM | GI50 [17]: 1.71 µM | LC50 (concentration killing 50% of cells) [17]: 8.42 µM | TGI [17]: 3.8 µM | GI50 [18]: 0.29 µM | TGI [18]: 1.01 µM | CC50 [18]: 4.22 µM | GI50 [19]: 0.36 µM | LC50 [19]: 3.67 µM | TGI [19]: 1.34 µM | GI50 [20]: 2.1 µM | LC50 [20]: 24.2 µM | TGI [20]: 6.53 µM | GI50 [21]: 2.07 µM | LC50 [21]: 7.94 µM | TGI [21]: 4.05 µM | GI50 [22]: 1.25 µM | LC50 [22]: 8.5 µM | TGI [22]: 3.26 µM | GI50 [23]: 2.72 µM | TGI [23]: 5.99 µM | CC50 [23]: 18.8 µM | GI50 [24]: 0.25 µM | GI50 [25]: 0.37 µM | LC50 [25]: 4.39 µM | TGI [25]: 1.42 µM | GI50 [26]: 3.32 µM | LC50 [26]: 36.3 µM | TGI [26]: 13.1 µM | GI50 [27]: 1.83 µM | LC50 (concentration killing 50% of starting cells) [27]: 14.6 µM | TGI [27]: 4.64 µM | GI50 [28]: 0.56 µM | LC50 (concentration killing 50% of cells) [28]: 23.6 µM | TGI [28]: 4.28 µM | GI50 [29]: 0.29 µM | LC50 [29]: > 100 µM | TGI [29]: 1.78 µM

O=C1c2ccccc2C(=O)c2c1cc(SCc1ccccc1)c1nsnc21
GI50 [1]: 19.5 µM | LC50 (concentration killing 50% of cells) [1]: > 50 µM | TGI [1]: > 50 µM | GI50 [2]: 11 µM | LC50 [2]: 44.6 µM | TGI [2]: 22.2 µM | GI50 [30]: 14.2 µM | LC50 [30]: > 50 µM | TGI [30]: 26.3 µM | GI50 [3]: 5.14 µM | LC50 (concentration killing 50% of cells) [3]: 34.8 µM | TGI [3]: 13.4 µM | GI50 [4]: 10.6 µM | GI50 [5]: 8.27 µM | LC50 [5]: 35.3 µM | TGI [5]: 17.1 µM | GI50 [6]: 26 µM | LC50 [6]: > 50 µM | TGI [6]: > 50 µM | GI50 [7]: 1.63 µM | LC50 [7]: > 50 µM | TGI [7]: > 50 µM | GI50 [8]: 15.2 µM | LC50 [8]: > 50 µM | TGI [8]: 28.4 µM | GI50 [9]: 9.57 µM | GI50 [10]: 9.68 µM | LC50 (concentration causing 50% net cell kill) [10]: > 50 µM | TGI [10]: 26.2 µM | GI50 [11]: 5.68 µM | TGI [11]: 12.8 µM | CC50 [11]: 29.1 µM | GI50 [12]: 6.05 µM | LC50 (concentration giving 50% net cell kill) [12]: > 50 µM | TGI [12]: > 50 µM | GI50 [13]: > 50 µM | LC50 [13]: > 50 µM | TGI [13]: > 50 µM | GI50 [14]: > 50 µM | LC50 [14]: > 50 µM | TGI [14]: > 50 µM | GI50 [15]: 8 µM | GI50 [16]: 1.47 µM | LC50 [16]: > 50 µM | TGI [16]: 6.5 µM | GI50 [17]: 8.33 µM | LC50 (concentration killing 50% of cells) [17]: 34.7 µM | TGI [17]: 17 µM | GI50 [18]: 7.29 µM | TGI [18]: 14.2 µM | CC50 [18]: 27.5 µM | GI50 [19]: 6.05 µM | LC50 [19]: 29 µM | TGI [19]: 13.2 µM | GI50 [20]: 10.7 µM | LC50 [20]: 30.4 µM | TGI [20]: 13.6 µM | GI50 [23]: 10.3 µM | TGI [23]: 17.5 µM | CC50 [23]: 42.9 µM | GI50 [24]: 2.67 µM | GI50 [25]: 0.89 µM | LC50 [25]: 4.21 µM | TGI [25]: 1.93 µM | GI50 [26]: 12.7 µM | LC50 [26]: > 50 µM | TGI [26]: 38.8 µM | GI50 [27]: > 50 µM | LC50 (concentration killing 50% of starting cells) [27]: > 50 µM | TGI [27]: 35.2 µM | GI50 [28]: > 50 µM | LC50 (concentration killing 50% of cells) [28]: > 50 µM | TGI [28]: > 50 µM | GI50 [29]: 8.45 µM | LC50 [29]: > 50 µM | TGI [29]: 33.4 µM
